From ChEMBL document CHEMBL5653622 (Oncotarget, 2016)
Calls of active or inactive are those of the source. No cut-off for these calls is given here.

Columns and labels:
[1] = target: MAP/microtubule affinity-regulating kinase 4 (Homo sapiens) (UniProt Q96L34); assay: Inhibition of human MARK4 assessed as remaining activity at 10 uM in presence of ATP by radiometric kinase assay relative to control
[2] = target: Cyclin-dependent kinase 1 (Homo sapiens) (UniProt P06493); assay: Inhibition of human CDK1 by DELFIA assay
[3] = target: Tyrosine-protein kinase SYK (Homo sapiens) (UniProt P43405); assay: Inhibition of human SYK assessed as remaining activity at 10 uM in presence of ATP by radiometric kinase assay relative to control
[4] = target: Ephrin type-B receptor 2 (Homo sapiens) (UniProt P29323); assay: Inhibition of human EPH-B2 assessed as remaining activity at 10 uM in presence of ATP by radiometric kinase assay relative to control
HT-29 [5] = assay: Induction of cell cycle arrest in etoposide induced human HT-29 cells assessed as decrease in accumulation of cells at G2/M phase at 1 to 5 uM incubated for 24 hrs by BrdU and PI staining based flow cytometry analysis; assay type: functional; conditions: dose 1-5 µM
Outline: (§1)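 HT29 cells exposed for 24h, stained with bromodeoxyuridine and propidium iodide, and cell-cycle distribution measured by flow cytometry.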

[6] = target: Homeodomain-interacting protein kinase 3 (Homo sapiens) (UniProt Q9H422); assay: Inhibition of human HIPK3 assessed as remaining activity at 10 uM in presence of ATP by radiometric kinase assay relative to control
[7] = target: RAC-alpha serine/threonine-protein kinase (Homo sapiens) (UniProt P31749); assay: Inhibition of human PKBa assessed as remaining activity at 10 uM in presence of ATP by radiometric kinase assay relative to control
[8] = target: Serine/threonine-protein kinase BRSK1 (Homo sapiens) (UniProt Q8TDC3); assay: Inhibition of human BRSK1 at 10 uM in presence of ATP by radiometric kinase assay relative to control
HT-29 [9] = assay: Induction of cell cycle arrest in human HT-29 cells assessed as accumulation of cells at G0/G1 phase at 0.5 uM incubated for 24 hrs by BrdU and PI staining based flow cytometry analysis; assay type: functional; outline: as §1
[10] = target: Tyrosine-protein kinase ABL1 (Homo sapiens) (UniProt P00519); assay: Inhibition of human ABL assessed as remaining activity at 10 uM in presence of ATP by radiometric kinase assay relative to control
Mus musculus [11] = assay: In vivo inhibition of total CHK1 in CRTac:Ncr-Fox1 athymic mouse xenografted with human Calu-6 cells at 150 mg/kg, po in presence of gemcitabine and carboplatin by ELISA analysis; assay type: functional, organism-based
[12] = target: Serine/threonine-protein kinase pim-3 (Homo sapiens) (UniProt Q86V86); assay: Inhibition of human PIM3 assessed as remaining activity at 10 uM in presence of ATP by radiometric kinase assay relative to control
[13] = target: Ribosomal protein S6 kinase alpha-1 (Homo sapiens, UniProt Q15418); assay: Inhibition of human RSK1 by 33P radiometric kinase assay
[14] = target: NUAK family SNF1-like kinase 1 (Homo sapiens) (UniProt O60285); assay: Inhibition of human NUAK1 at 10 uM in presence of ATP by radiometric kinase assay relative to control
[15] = target: Testis-specific serine/threonine-protein kinase 1 (Homo sapiens) (UniProt Q9BXA7); assay: Inhibition of human TSSK1 assessed as remaining activity at 10 uM in presence of ATP by radiometric kinase assay relative to control
[16] = target: Serine/threonine-protein kinase BRSK1 (Homo sapiens, UniProt Q8TDC3); assay: Inhibition of human BRSK1 by FRET based Z-LYTE kinase assay
[17] = target: Serine/threonine-protein kinase pim-2 (Homo sapiens) (UniProt Q9P1W9); assay: Inhibition of human PIM2 assessed as remaining activity at 10 uM in presence of ATP by radiometric kinase assay relative to control
[18] = target: Mitogen-activated protein kinase kinase kinase 5 (Homo sapiens) (UniProt Q99683); assay: Inhibition of human ASK1 assessed as remaining activity at 10 uM in presence of ATP by radiometric kinase assay relative to control
[19] = Toxicity in Emu-Myc driven transgenic mouse transplant model of B-cell lymphoma assessed as reduction in weight of thymus at 150 mg/kg, po administered for 9 days; assay type: organism-based; conditions: in vivo, 216 h, time 9 day
[20] = Toxicity in Emu-Myc driven transgenic mouse transplant model of B-cell lymphoma assessed as change in body weight at 150 mg/kg, po administered for 9 days; assay type: organism-based; conditions: in vivo, 216 h, time 9 day
Mus musculus [21] = assay: In vivo inhibition of CHK1 in CRTac:Ncr-Fox1 athymic mouse xenografted with human Calu-6 cells assessed as inhibition of CHK1 phosphorylation on S296 at 150 mg/kg, po in presence of gemcitabine and carboplatin by Western blotting analysis; assay type: functional, organism-based
Outline: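 Female CRTac:Ncr-Fox1(nu) athymic mice carried s.c. Calu6 xenografts. Tumors were taken 6h after the last inhibitor dose, lysed in CHAPS buffer, and immunoblotted with GAPDH as loading control.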

Chain of Ribosomal protein S6 kinase alpha-1 (Q15418 whole entry): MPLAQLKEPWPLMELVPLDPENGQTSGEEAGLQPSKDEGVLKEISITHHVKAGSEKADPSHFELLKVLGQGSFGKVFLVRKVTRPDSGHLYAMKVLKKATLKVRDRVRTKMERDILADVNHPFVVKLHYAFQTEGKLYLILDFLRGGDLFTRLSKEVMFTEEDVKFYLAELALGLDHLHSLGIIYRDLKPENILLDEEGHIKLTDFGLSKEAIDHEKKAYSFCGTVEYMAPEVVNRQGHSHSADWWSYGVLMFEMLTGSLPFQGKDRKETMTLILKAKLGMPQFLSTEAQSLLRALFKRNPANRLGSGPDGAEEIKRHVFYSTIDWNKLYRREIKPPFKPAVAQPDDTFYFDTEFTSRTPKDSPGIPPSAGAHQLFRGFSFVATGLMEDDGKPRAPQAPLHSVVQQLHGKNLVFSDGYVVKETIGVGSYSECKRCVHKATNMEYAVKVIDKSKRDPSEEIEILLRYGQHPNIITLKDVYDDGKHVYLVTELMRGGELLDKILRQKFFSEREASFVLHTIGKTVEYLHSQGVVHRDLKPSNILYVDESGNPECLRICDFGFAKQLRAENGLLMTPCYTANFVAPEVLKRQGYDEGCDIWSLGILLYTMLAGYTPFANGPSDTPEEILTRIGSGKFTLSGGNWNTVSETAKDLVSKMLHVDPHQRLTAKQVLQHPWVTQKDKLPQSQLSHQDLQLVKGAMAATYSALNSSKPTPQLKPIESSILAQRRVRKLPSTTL
Chain of Tyrosine-protein kinase ABL1 (Homo sapiens) (P00519 whole entry): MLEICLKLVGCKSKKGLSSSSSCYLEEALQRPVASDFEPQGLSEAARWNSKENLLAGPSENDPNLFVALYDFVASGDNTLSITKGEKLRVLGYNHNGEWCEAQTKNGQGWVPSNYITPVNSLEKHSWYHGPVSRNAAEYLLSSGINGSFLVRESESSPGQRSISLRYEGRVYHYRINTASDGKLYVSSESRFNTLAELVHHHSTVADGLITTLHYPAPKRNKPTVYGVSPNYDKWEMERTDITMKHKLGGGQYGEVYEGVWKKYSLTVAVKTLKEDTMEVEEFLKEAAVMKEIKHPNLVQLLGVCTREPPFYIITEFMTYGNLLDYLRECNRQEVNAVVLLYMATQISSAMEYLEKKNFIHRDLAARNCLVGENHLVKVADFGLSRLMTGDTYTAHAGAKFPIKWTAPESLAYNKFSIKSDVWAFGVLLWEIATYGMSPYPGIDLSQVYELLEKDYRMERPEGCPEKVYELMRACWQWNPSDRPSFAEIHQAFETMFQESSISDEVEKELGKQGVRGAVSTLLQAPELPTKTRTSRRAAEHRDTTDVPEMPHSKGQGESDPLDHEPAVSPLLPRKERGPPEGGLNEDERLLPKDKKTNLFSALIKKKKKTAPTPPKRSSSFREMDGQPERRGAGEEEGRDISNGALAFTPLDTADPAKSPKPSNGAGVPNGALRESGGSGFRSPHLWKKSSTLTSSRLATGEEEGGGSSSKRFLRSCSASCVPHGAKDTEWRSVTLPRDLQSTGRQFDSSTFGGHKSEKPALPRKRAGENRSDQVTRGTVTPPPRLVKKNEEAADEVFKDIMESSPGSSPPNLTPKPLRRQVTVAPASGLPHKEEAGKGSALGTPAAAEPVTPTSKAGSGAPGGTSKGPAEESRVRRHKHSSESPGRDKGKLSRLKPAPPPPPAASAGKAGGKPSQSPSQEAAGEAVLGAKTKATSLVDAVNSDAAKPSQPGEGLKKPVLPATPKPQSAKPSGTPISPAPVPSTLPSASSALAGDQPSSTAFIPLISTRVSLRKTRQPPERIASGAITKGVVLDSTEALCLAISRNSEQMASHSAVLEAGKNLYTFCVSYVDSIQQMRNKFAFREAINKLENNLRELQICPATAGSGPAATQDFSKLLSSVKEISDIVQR
Chain of Homeodomain-interacting protein kinase 3 (Homo sapiens) (Q9H422 whole entry, looked up): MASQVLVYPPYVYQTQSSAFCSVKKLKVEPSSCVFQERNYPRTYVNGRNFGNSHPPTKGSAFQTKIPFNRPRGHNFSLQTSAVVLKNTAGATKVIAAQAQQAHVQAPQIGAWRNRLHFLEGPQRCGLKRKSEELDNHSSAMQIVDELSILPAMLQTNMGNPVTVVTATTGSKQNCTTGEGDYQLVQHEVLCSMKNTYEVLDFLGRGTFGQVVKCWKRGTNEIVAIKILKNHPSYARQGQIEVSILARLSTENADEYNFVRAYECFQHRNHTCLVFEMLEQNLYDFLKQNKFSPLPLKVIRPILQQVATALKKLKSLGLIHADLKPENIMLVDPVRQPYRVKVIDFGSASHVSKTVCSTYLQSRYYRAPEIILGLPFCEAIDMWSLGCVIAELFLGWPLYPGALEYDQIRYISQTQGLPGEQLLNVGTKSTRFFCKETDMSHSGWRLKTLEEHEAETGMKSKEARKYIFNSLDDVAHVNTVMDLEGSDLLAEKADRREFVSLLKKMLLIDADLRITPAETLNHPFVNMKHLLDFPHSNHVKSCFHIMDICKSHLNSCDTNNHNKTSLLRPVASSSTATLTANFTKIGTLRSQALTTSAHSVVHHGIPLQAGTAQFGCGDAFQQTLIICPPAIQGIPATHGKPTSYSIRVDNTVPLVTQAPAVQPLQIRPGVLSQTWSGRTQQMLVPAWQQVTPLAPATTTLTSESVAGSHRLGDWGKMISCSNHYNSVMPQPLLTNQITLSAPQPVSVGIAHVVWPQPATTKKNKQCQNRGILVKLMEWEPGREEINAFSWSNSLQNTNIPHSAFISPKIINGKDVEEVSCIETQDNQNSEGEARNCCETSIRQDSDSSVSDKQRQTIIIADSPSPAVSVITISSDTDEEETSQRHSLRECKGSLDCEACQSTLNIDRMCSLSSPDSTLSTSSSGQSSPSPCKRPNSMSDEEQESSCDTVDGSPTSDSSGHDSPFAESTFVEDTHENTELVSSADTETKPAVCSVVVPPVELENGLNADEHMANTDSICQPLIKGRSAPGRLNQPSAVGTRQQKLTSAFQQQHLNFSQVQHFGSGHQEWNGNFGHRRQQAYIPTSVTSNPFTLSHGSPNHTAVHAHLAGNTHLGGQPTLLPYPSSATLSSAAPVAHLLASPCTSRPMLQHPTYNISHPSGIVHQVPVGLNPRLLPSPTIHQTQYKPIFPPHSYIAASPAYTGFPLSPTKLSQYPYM
Chain of Serine/threonine-protein kinase BRSK1 (Q8TDC3 whole entry): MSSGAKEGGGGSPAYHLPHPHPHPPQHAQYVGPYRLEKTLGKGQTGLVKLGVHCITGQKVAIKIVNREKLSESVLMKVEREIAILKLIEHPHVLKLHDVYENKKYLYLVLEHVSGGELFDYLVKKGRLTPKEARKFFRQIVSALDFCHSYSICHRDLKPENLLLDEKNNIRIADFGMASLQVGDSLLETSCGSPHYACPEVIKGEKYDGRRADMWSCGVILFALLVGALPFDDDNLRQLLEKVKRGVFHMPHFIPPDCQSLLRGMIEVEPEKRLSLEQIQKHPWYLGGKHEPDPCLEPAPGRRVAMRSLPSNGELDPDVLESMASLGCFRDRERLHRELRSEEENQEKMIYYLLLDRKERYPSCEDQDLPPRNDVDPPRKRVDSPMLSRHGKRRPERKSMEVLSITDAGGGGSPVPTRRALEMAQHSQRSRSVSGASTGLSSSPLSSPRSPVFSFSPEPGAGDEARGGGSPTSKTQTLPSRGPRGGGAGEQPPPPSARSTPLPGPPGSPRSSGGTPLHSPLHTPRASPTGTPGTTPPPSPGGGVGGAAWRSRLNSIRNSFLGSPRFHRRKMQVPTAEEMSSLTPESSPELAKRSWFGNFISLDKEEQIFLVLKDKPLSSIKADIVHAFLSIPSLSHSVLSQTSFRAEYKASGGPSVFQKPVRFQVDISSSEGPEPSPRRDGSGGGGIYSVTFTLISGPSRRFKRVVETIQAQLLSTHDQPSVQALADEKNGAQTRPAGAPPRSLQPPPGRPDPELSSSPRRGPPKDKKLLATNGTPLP
Chain of Serine/threonine-protein kinase BRSK1 (Homo sapiens) (Q8TDC3 whole entry): as above
Chain of MAP/microtubule affinity-regulating kinase 4 (Homo sapiens) (Q96L34 whole entry): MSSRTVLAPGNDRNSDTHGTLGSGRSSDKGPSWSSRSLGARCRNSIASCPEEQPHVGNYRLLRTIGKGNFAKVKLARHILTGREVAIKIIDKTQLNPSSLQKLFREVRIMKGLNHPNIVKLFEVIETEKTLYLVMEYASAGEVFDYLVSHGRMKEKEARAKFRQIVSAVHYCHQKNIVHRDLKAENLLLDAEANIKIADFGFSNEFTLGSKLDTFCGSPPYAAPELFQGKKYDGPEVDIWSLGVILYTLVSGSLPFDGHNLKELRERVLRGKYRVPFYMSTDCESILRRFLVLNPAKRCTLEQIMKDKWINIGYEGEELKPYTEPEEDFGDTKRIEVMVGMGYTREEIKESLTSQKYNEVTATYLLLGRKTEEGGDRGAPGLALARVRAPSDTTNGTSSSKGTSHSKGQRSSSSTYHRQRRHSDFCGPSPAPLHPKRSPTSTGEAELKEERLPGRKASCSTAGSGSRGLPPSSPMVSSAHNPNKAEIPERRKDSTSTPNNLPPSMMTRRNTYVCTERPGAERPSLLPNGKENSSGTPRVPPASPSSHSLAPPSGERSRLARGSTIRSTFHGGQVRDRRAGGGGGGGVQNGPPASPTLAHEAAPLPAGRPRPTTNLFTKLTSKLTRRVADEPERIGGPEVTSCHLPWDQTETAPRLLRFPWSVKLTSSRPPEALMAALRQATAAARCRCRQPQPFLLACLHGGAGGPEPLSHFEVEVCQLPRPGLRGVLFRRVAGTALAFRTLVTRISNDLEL
Chain of Cyclin-dependent kinase 1 (Homo sapiens) (P06493 whole entry, looked up): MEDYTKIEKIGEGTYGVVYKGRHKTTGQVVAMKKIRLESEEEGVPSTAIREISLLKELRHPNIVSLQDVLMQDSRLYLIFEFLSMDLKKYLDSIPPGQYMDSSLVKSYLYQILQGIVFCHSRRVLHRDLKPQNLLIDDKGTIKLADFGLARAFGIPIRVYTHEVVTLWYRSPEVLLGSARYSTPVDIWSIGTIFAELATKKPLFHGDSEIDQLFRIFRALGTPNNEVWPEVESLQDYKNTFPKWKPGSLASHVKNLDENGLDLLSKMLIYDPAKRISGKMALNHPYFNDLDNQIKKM

Activity [1]: 39% | IC50 [2]: 2440 nM | Activity [3]: 84% | Activity [4]: 102% | Activity [6]: 124% | Activity [7]: 93% | inhibition [8]: 88% | Activity [10]: 93% | Activity [12]: 36% | IC50 [13]: 362 nM | inhibition [14]: 94% | Activity [15]: 53% | IC50 [16]: 1660 nM | Activity [17]: 88% | Activity [18]: 80%
Structure (SMILES): N#Cc1cnc(Nc2cc(NC[C@H]3CNCCO3)c(C(F)(F)F)cn2)cn1 [SRA-737]
Activity (HT-29 [5]): Active | Activity (HT-29 [9]): Active | inhibition (Mus musculus [11]): Active | Activity [19]: Toxic | Activity [20]: Non-Toxic | inhibition (Mus musculus [21]): Active
